Converted amounts (≈) assume the structure as drawn.
Experiments:
Pseudomonas aeruginosa [1] = assay: Antibacterial activity against 10^4 CFU Pseudomonas aeruginosa 09-32 after 18 hrs by CLSI agar dilution method; type: functional; settings: 09-32, 18 h
Streptococcus pneumoniae = assay: Antibacterial activity against 10^4 CFU Streptococcus pneumoniae 08-4 after 18 hrs by CLSI agar dilution method; type: functional; settings: 08-4, 18 h
[2] = test system: Staphylococcus epidermidis; assay: Antibacterial activity against 10^4 CFU methicillin-resistant Staphylococcus epidermidis 09-2 after 18 hrs by CLSI agar dilution method; type: functional; settings: 09-2, 18 h
Enterococcus faecalis [3] = assay: Antibacterial activity against 10^4 CFU Enterococcus faecalis 08-10 after 18 hrs by CLSI agar dilution method; type: functional; settings: 08-10, 18 h
Pseudomonas aeruginosa [4] = assay: Antibacterial activity against 10^4 CFU Pseudomonas aeruginosa ATCC 27853 after 18 hrs by CLSI agar dilution method; type: functional; settings: ATCC 27853, 18 h
[5] = Cytotoxicity against MDCK cells after 48 hrs by CPE assay; type: cell-based, Canis lupus familiaris; settings: dog
Method in brief: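 MDCK cells kept in Minimum Essential Medium with Earle's salt plus 10% fetal bovine serum at 37 °C, 5% CO₂. […] Medium then replaced by assay medium with or without compound. After 48 h exposure, viability read by CPE assay. CC₅₀ calculated by Reed–Muench analysis.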

Escherichia coli [6] = assay: Antibacterial activity against 10^4 CFU Escherichia coli 08-21 after 18 hrs by CLSI agar dilution method; type: functional; settings: 08-21, 18 h
Klebsiella pneumoniae [7] = assay: Antibacterial activity against 10^4 CFU Klebsiella pneumoniae 09-22 after 18 hrs by CLSI agar dilution method; type: functional; settings: 09-22, 18 h
Staphylococcus aureus [8] = assay: Antibacterial activity against 10^4 CFU methicillin-resistant Staphylococcus aureus 08-1 after 18 hrs by CLSI agar dilution method; type: functional; settings: 08-1, 18 h
Enterococcus faecalis [9] = assay: Antibacterial activity against 10^4 CFU Enterococcus faecalis 08-12 after 18 hrs by CLSI agar dilution method; type: functional; settings: 08-12, 18 h
Enterococcus faecium [10] = assay: Antibacterial activity against 10^4 CFU Enterococcus faecium 08-2 after 18 hrs by CLSI agar dilution method; type: functional; settings: 08-2, 18 h
Escherichia coli [11] = assay: Antibacterial activity against 10^4 CFU Escherichia coli ATCC 25922 after 18 hrs by CLSI agar dilution method; type: functional; settings: ATCC 25922, 18 h
Enterococcus faecium [12] = assay: Antibacterial activity against 10^4 CFU Enterococcus faecium 06-7 after 18 hrs by CLSI agar dilution method; type: functional; settings: 06-7, 18 h
Klebsiella pneumoniae [13] = assay: Antibacterial activity against 10^4 CFU Klebsiella pneumoniae 09-23 after 18 hrs by CLSI agar dilution method; type: functional; settings: 09-23, 18 h
Staphylococcus aureus [14] = assay: Antibacterial activity against 10^4 CFU Staphylococcus aureus ATCC 25923 after 18 hrs by CLSI agar dilution method; type: functional; settings: ATCC 25923, 18 h
Staphylococcus aureus [15] = assay: Antibacterial activity against 10^4 CFU methicillin-sensitive Staphylococcus aureus 08-1 after 18 hrs by CLSI agar dilution method; type: functional; settings: 08-1, 18 h
[16] = test system: Staphylococcus epidermidis; assay: Antibacterial activity against 10^4 CFU methicillin-sensitive Staphylococcus epidermidis 09-6 after 18 hrs by CLSI agar dilution method; type: functional; settings: 09-6, 18 h

Structure (SMILES): CO/N=C1\CN(c2nc3c(cc2F)c(=O)c(C(=O)O)cn3C2CC2)CCC1(C)N (centres undefined)
- MIC (Pseudomonas aeruginosa [1]): 16 µg/mL (≈ 39.7 µM)
- MIC (Streptococcus pneumoniae): 4 µg/mL (≈ 9.92 µM)
- MIC [2]: 0.25 µg/mL (≈ 0.62 µM)
- MIC (Enterococcus faecalis [3]): 16 µg/mL (≈ 39.7 µM)
- MIC (Pseudomonas aeruginosa [4]): 4 µg/mL (≈ 9.92 µM)
- CC50 at 48 h [5]: 77.4 µM
- MIC (Escherichia coli [6]): 16 µg/mL (≈ 39.7 µM)
- MIC (Klebsiella pneumoniae [7]): 16 µg/mL (≈ 39.7 µM)
- MIC (Staphylococcus aureus [8]): 0.25 µg/mL (≈ 0.62 µM)
- MIC (Enterococcus faecalis [9]): 16 µg/mL (≈ 39.7 µM)
- MIC (Enterococcus faecium [10]): 64 µg/mL (≈ 159 µM)
- MIC (Escherichia coli [11]): 8 µg/mL (≈ 19.8 µM)
- MIC (Enterococcus faecium [12]): 16 µg/mL (≈ 39.7 µM)
- MIC (Klebsiella pneumoniae [13]): 2 µg/mL (≈ 4.96 µM)
- MIC (Staphylococcus aureus [14]): 0.25 µg/mL (≈ 0.62 µM)
- MIC (Staphylococcus aureus [15]): 0.25 µg/mL (≈ 0.62 µM)
- MIC [16]: 0.25 µg/mL (≈ 0.62 µM)

Structure (SMILES): CCO/N=C1\CN(c2nc3c(cc2F)c(=O)c(C(=O)O)cn3C2CC2)CCC1(C)N (centres undefined)
- MIC (Pseudomonas aeruginosa [1]): 2 µg/mL (≈ 4.79 µM)
- MIC (Streptococcus pneumoniae): 0.25 µg/mL (≈ 0.599 µM)
- MIC [2]: 0.25 µg/mL (≈ 0.599 µM)
- MIC (Enterococcus faecalis [3]): > 128 µg/mL
- MIC (Pseudomonas aeruginosa [4]): 8 µg/mL (≈ 19.2 µM)
- CC50 at 48 h [5]: 300 µM
- MIC (Escherichia coli [6]): > 128 µg/mL
- MIC (Klebsiella pneumoniae [7]): > 128 µg/mL
- MIC (Staphylococcus aureus [8]): 0.25 µg/mL (≈ 0.599 µM)
- MIC (Enterococcus faecalis [9]): > 128 µg/mL
- MIC (Enterococcus faecium [10]): > 128 µg/mL
- MIC (Escherichia coli [11]): 128 µg/mL (≈ 307 µM)
- MIC (Enterococcus faecium [12]): > 128 µg/mL
- MIC (Klebsiella pneumoniae [13]): > 128 µg/mL
- MIC (Staphylococcus aureus [14]): 0.125 µg/mL (≈ 0.299 µM)
- MIC (Staphylococcus aureus [15]): 0.25 µg/mL (≈ 0.599 µM)
- MIC [16]: 0.25 µg/mL (≈ 0.599 µM)

Structure (SMILES): CO/N=C1\CN(c2nc3c(cc2F)c(=O)c(C(=O)O)cn3-c2ccc(F)cc2F)CCC1(C)N (centres undefined)
- MIC (Pseudomonas aeruginosa [1]): 0.25 µg/mL (≈ 0.526 µM)
- MIC (Streptococcus pneumoniae): 1 µg/mL (≈ 2.1 µM)
- MIC [2]: 0.25 µg/mL (≈ 0.526 µM)
- MIC (Enterococcus faecalis [3]): 64 µg/mL (≈ 135 µM)
- MIC (Pseudomonas aeruginosa [4]): 4 µg/mL (≈ 8.41 µM)
- CC50 at 48 h [5]: 93 µM
- MIC (Escherichia coli [6]): > 128 µg/mL
- MIC (Klebsiella pneumoniae [7]): 64 µg/mL (≈ 135 µM)
- MIC (Staphylococcus aureus [8]): 0.25 µg/mL (≈ 0.526 µM)
- MIC (Enterococcus faecalis [9]): 64 µg/mL (≈ 135 µM)
- MIC (Enterococcus faecium [10]): > 128 µg/mL
- MIC (Escherichia coli [11]): 16 µg/mL (≈ 33.7 µM)
- MIC (Enterococcus faecium [12]): > 128 µg/mL
- MIC (Klebsiella pneumoniae [13]): 64 µg/mL (≈ 135 µM)
- MIC (Staphylococcus aureus [14]): 0.25 µg/mL (≈ 0.526 µM)
- MIC (Staphylococcus aureus [15]): 0.25 µg/mL (≈ 0.526 µM)
- MIC [16]: 0.25 µg/mL (≈ 0.526 µM)

Structure (SMILES): CCO/N=C1\CN(c2nc3c(cc2F)c(=O)c(C(=O)O)cn3-c2ccc(F)cc2F)CCC1(C)N (centres undefined)
- MIC (Pseudomonas aeruginosa [1]): 0.5 µg/mL (≈ 1.02 µM)
- MIC (Streptococcus pneumoniae): 0.25 µg/mL (≈ 0.511 µM)
- MIC [2]: 0.25 µg/mL (≈ 0.511 µM)
- MIC (Enterococcus faecalis [3]): 8 µg/mL (≈ 16.3 µM)
- MIC (Pseudomonas aeruginosa [4]): 4 µg/mL (≈ 8.17 µM)
- CC50 at 48 h [5]: 128 µM
- MIC (Escherichia coli [6]): 32 µg/mL (≈ 65.4 µM)
- MIC (Klebsiella pneumoniae [7]): 32 µg/mL (≈ 65.4 µM)
- MIC (Staphylococcus aureus [8]): 2 µg/mL (≈ 4.09 µM)
- MIC (Enterococcus faecalis [9]): 32 µg/mL (≈ 65.4 µM)
- MIC (Enterococcus faecium [10]): 64 µg/mL (≈ 131 µM)
- MIC (Escherichia coli [11]): 16 µg/mL (≈ 32.7 µM)
- MIC (Enterococcus faecium [12]): > 128 µg/mL
- MIC (Klebsiella pneumoniae [13]): 32 µg/mL (≈ 65.4 µM)
- MIC (Staphylococcus aureus [14]): 0.25 µg/mL (≈ 0.511 µM)
- MIC (Staphylococcus aureus [15]): 0.25 µg/mL (≈ 0.511 µM)
- MIC [16]: 0.25 µg/mL (≈ 0.511 µM)

Structure (SMILES): CCn1cc(C(=O)O)c(=O)c2cc(F)c(N3CCC(C)(N)/C(=N/OC)C3)c(F)c21 (centres undefined)
- MIC (Pseudomonas aeruginosa [1]): 4 µg/mL (≈ 9.79 µM)
- MIC (Streptococcus pneumoniae): 0.25 µg/mL (≈ 0.612 µM)
- MIC [2]: 0.25 µg/mL (≈ 0.612 µM)
- MIC (Enterococcus faecalis [3]): 32 µg/mL (≈ 78.4 µM)
- MIC (Pseudomonas aeruginosa [4]): 4 µg/mL (≈ 9.79 µM)
- CC50 at 48 h [5]: 433 µM
- MIC (Escherichia coli [6]): > 128 µg/mL
- MIC (Klebsiella pneumoniae [7]): 32 µg/mL (≈ 78.4 µM)
- MIC (Staphylococcus aureus [8]): 0.25 µg/mL (≈ 0.612 µM)
- MIC (Enterococcus faecalis [9]): 64 µg/mL (≈ 157 µM)
- MIC (Enterococcus faecium [10]): > 128 µg/mL
- MIC (Escherichia coli [11]): 128 µg/mL (≈ 313 µM)
- MIC (Enterococcus faecium [12]): > 128 µg/mL
- MIC (Klebsiella pneumoniae [13]): 64 µg/mL (≈ 157 µM)
- MIC (Staphylococcus aureus [14]): 0.5 µg/mL (≈ 1.22 µM)
- MIC (Staphylococcus aureus [15]): 0.25 µg/mL (≈ 0.612 µM)
- MIC [16]: 0.25 µg/mL (≈ 0.612 µM)

Structure (SMILES): CCO/N=C1\CN(c2c(F)cc3c(=O)c(C(=O)O)cn(CC)c3c2F)CCC1(C)N (centres undefined)
- MIC (Pseudomonas aeruginosa [1]): 64 µg/mL (≈ 152 µM)
- MIC (Streptococcus pneumoniae): 0.25 µg/mL (≈ 0.592 µM)
- MIC [2]: 0.25 µg/mL (≈ 0.592 µM)
- MIC (Enterococcus faecalis [3]): 4 µg/mL (≈ 9.47 µM)
- MIC (Pseudomonas aeruginosa [4]): 4 µg/mL (≈ 9.47 µM)
- CC50 at 48 h [5]: 592 µM
- MIC (Escherichia coli [6]): > 128 µg/mL
- MIC (Klebsiella pneumoniae [7]): > 128 µg/mL
- MIC (Staphylococcus aureus [8]): 0.25 µg/mL (≈ 0.592 µM)
- MIC (Enterococcus faecalis [9]): > 128 µg/mL
- MIC (Enterococcus faecium [10]): > 128 µg/mL
- MIC (Escherichia coli [11]): > 128 µg/mL
- MIC (Enterococcus faecium [12]): > 128 µg/mL
- MIC (Klebsiella pneumoniae [13]): > 128 µg/mL
- MIC (Staphylococcus aureus [14]): 0.25 µg/mL (≈ 0.592 µM)
- MIC (Staphylococcus aureus [15]): 0.25 µg/mL (≈ 0.592 µM)
- MIC [16]: 0.25 µg/mL (≈ 0.592 µM)

Structure (SMILES): CO/N=C1\CN(c2c(F)cc3c(=O)c(C(=O)O)cn(CCF)c3c2F)CCC1(C)N (centres undefined)
- MIC (Pseudomonas aeruginosa [1]): 0.5 µg/mL (≈ 1.17 µM)
- MIC (Streptococcus pneumoniae): 2 µg/mL (≈ 4.69 µM)
- MIC [2]: 0.25 µg/mL (≈ 0.586 µM)
- MIC (Enterococcus faecalis [3]): 128 µg/mL (≈ 300 µM)
- MIC (Pseudomonas aeruginosa [4]): 2 µg/mL (≈ 4.69 µM)
- CC50 at 48 h [5]: 36.6 µM
- MIC (Escherichia coli [6]): 32 µg/mL (≈ 75 µM)
- MIC (Klebsiella pneumoniae [7]): 16 µg/mL (≈ 37.5 µM)
- MIC (Staphylococcus aureus [8]): 0.25 µg/mL (≈ 0.586 µM)
- MIC (Enterococcus faecalis [9]): 32 µg/mL (≈ 75 µM)
- MIC (Enterococcus faecium [10]): 32 µg/mL (≈ 75 µM)
- MIC (Escherichia coli [11]): 32 µg/mL (≈ 75 µM)
- MIC (Enterococcus faecium [12]): 128 µg/mL (≈ 300 µM)
- MIC (Klebsiella pneumoniae [13]): 32 µg/mL (≈ 75 µM)
- MIC (Staphylococcus aureus [14]): 0.125 µg/mL (≈ 0.293 µM)
- MIC (Staphylococcus aureus [15]): 0.25 µg/mL (≈ 0.586 µM)
- MIC [16]: 0.25 µg/mL (≈ 0.586 µM)

Source: ChEMBL document CHEMBL1781961, “Synthesis and in vitro antibacterial activity of 7-(3-alkoxyimino-4-amino-4-methylpiperidin-1-yl) fluoroquinolone derivatives” (Eur J Med Chem, 2011)
